Screening data: PubChem, several laboratories
Only a selection was taken, and hits are over-represented in it overall.
S1P4 agonist: agonists of human S1P4 receptor. S1P4-expressing cell line, agonist reporter assay. activation, % at 4.98 µM. actives 0.35% (n = 220,000); in the data active = activation above about 11%
Target sequence (O95977 whole entry, looked up): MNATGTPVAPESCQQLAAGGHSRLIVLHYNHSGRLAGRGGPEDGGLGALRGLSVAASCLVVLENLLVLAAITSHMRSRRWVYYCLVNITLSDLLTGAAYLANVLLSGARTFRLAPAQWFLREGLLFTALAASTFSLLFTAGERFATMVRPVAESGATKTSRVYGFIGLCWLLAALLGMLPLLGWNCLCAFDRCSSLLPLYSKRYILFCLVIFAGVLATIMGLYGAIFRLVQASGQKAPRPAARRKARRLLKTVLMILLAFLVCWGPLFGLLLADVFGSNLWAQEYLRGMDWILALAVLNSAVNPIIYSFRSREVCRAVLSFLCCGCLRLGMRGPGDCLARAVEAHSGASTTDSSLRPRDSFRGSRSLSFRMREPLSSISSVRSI
S1P3 antag: blocks the human S1P3 receptor | Q99500 | CHO S1P3 NFAT-BLA reporter, FRET fluorescence, antagonist mode | inhibition, % at 4.98 µM | actives 0.27% (n = 170,000) | AID 485;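 active = inhibition above the plate cutoff, the mean inhibition of test wells on that plate plus 3 SD, cut at about 28% in these data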;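 note: cells challenged with S1P at its EC80 of 0.8 µM; blue over green emission ratio from cleaved BLA substrate after 4 h stimulation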
MDM2 E3 inh: Mdm2 E3 ligase (human) inhibition | cell-based MDM2 ubiquitination luciferase reporter, 2 h; 0 = plate control, 100 = twice control, blank-subtracted | Q00987 | AID 1230 | signal enhancement, % at 5 µM | actives 0.11% (n = 210,000);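 active = signal enhancement of 30% or more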;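 note: luminescence tracks abundance of the self-degrading MDM2-luciferase fusion protein; higher signal means inhibition of MDM2 E3 ligase activity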
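system = mammalian cells stably expressing self-ubiquitinating, self-degrading MDM2 E3–luciferase fusion | quantity = 2000 cells per well seeded | incubation = 4 h cell settling then 2 h compound exposure, 37 °C | signal = SteadyLite luminescence, 15 min reagent step | benchmarks = plate control and blank wells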
Lmaj promast: reduces viability of Leishmania major promastigotes | resazurin fluorescence viability | inhibition, % at 10 µM | actives 9% (n = 200,000) | AID 1063; in the data active = inhibition above about 50%;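 note: promastigotes grown with compound for 44 hours at 28 °C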
S1P4 antag: human S1P4 receptor antagonism | S1P4-expressing cells, antagonist mode, reporter read-out | inhibition, % at 4.98 µM | actives 0.26% (n = 220,000) | AID 1510; in the data active = inhibition above about 29%
Lmaj promast 1uM: blocks Leishmania major promastigote growth at 1 uM, repeat screen; inhibition, % at 1 µM; AID 1258; actives 13% (n = 1,100); L. major promastigote growth, resazurin fluorescence, 48 h; shares compounds with Lmaj promast;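 active = inhibition above about 50% in both repeat tests, limit read from the data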
Of the large screens only hits and unclear results are named; the others gave an inactive call (follow-up assays come after a bar, where shown); ! = not active in a repeat.

N#CC1=C(N)OC2=C(CCc3ccccc32)C1c1ccccc1 (configuration not stated)	none
CN1CCCc2cc(C=O)ccc21	none (no result: S1P3 antag)
Cc1ccc(N(C(=O)Cc2cccs2)C(C(=O)NC2CCCCC2)c2ccccn2)cc1C (configuration not stated)	none
O=C1CCC([N+](=O)[O-])C(c2cccc(Br)c2)N1 (configuration not stated)	Lmaj promast 54.2 | Lmaj promast 1uM inactive
Cc1nn(-c2nc3ccccc3[nH]2)c(N)c1-c1ccc(Cl)cc1	Lmaj promast 64.5 (no result: S1P3 antag) | Lmaj promast 1uM 74.1
Cn1ccnc1SCc1cn2cc(Br)ccc2n1	Lmaj promast 82.5 (no result: S1P3 antag) | Lmaj promast 1uM inactive
Cc1nnc(Sc2nc3ccccc3o2)c2ccccc12	Lmaj promast 64.0 | Lmaj promast 1uM inactive
O=C(Nc1ccccc1N1CCCC1)c1ccc([N+](=O)[O-])cc1Cl	none
Cc1ccc(-n2nc3ccc(N)cc3n2)cc1	Lmaj promast 83.7 | Lmaj promast 1uM inactive
c1cncc(-c2nnc(-c3cccnc3)nn2)c1	Lmaj promast 96.6 | Lmaj promast 1uM inactive
c1ccc(C(c2ccccc2)c2nc(-c3cccnc3)no2)cc1	Lmaj promast 67.8 (no result: S1P3 antag) | Lmaj promast 1uM inactive
Cc1oc2c(CN3CCCC3)c(O)ccc2c(=O)c1-c1ccc(Br)cc1	Lmaj promast 99.2 | Lmaj promast 1uM inactive
CCn1cc(C(=O)NCc2ccc3c(c2)OCO3)c(=O)c2cc(F)c(N3CCN(C(=O)c4ccco4)CC3)cc21	none (no result: S1P3 antag)
CCOc1cccc2cc(C(N)=O)c(=N)oc12	none (no result: Lmaj promast)
CCOC(=O)C1CCCN(c2cc(=O)n(Cc3ccc(F)cc3)c(=O)[nH]2)C1 (configuration not stated)	none
Cc1cc(-c2nnc(CCC(=O)NC(Cc3ccccc3)c3ccccc3)o2)no1 (configuration not stated)	none
O=C(Cn1c(=O)n2ncnc2c2c3c(sc21)CCCC3)c1ccccc1	Lmaj promast 74.4 | Lmaj promast 1uM inactive
O=c1c(C=NCCN2CCNCC2)c(-c2ccccc2)[nH]n1-c1ccc([N+](=O)[O-])cc1	Lmaj promast 100.5 | Lmaj promast 1uM inactive
COc1cccc(C(=O)N2CCN(Cc3ccccc3[N+](=O)[O-])CC2)c1	none
COc1cccc(-n2c(=O)c3cc(OC)c(OC)cc3n(CC(=O)Nc3cc(C)[nH]n3)c2=O)c1	none
COc1ccc(OC)c2[nH]c(=O)c(CCNC(=O)c3ccc(S(=O)(=O)N4CCCC4)cc3)cc12	Lmaj promast 67.1 | Lmaj promast 1uM inactive
CCOC(=O)c1ccccc1NC(=O)Cc1sc(-c2cccnc2)nc1-c1ccc(C)cc1	Lmaj promast 96.9 | Lmaj promast 1uM inactive
CCOc1ccc(S(=O)(=O)N2Cc3ccccc3CC2C(=O)NCCCn2ccnc2)cc1 (configuration not stated)	Lmaj promast 98.2 | Lmaj promast 1uM inactive
CCc1nc(N2CCN(S(C)(=O)=O)CC2)c2c3c(sc2n1)CCCC3	none
O=C1CN(C(=O)CNCc2cccc(Cl)c2)c2ccccc2N1	none (no result: Lmaj promast)
Cc1cc(C)cc(C(=O)N(NC(=O)Nc2ccc(Cl)cc2)C(C)(C)C)c1	Lmaj promast 97.5 (no result: S1P3 antag) | Lmaj promast 1uM inactive
CCCSc1cc(=O)n(-c2ccc(F)cc2)nc1C(=O)OCC	none
O=C1c2ccccc2C(=O)c2c1ccc1c(=O)n(-c3ccccc3)[nH]c21	none
COc1ccc(CNC(=O)CCc2c(C)nc3cc(-c4ccccc4OC)nn3c2C)cc1	none (no result: Lmaj promast)
CCOc1ccc2nc(N3C(=O)/C(=C/c4ccccc4)NC3=S)sc2c1	none
O=Cc1cn(-c2ccccc2)nc1-c1ccc2c(c1)OCCO2	Lmaj promast 96.3 (no result: S1P3 antag) | Lmaj promast 1uM inactive
COc1ccc(CCNC(=O)c2ccc(N(C)S(=O)(=O)c3ccc(C)cc3)cc2)cc1	none
O=C(c1ccco1)c1cn[nH]c1-c1ccc(Cl)cc1O	none (no result: S1P3 antag)
ClC(Br)=C(n1cnc2ccccc21)n1cnc2ccccc21	Lmaj promast 99.7 (no result: S1P3 antag) | Lmaj promast 1uM inactive
CC1(C)CC2(CC(c3cccs3)c3cc(Cl)c(O)cc3O2)NC(=S)N1 (configuration not stated)	Lmaj promast 92.4 (no result: S1P3 antag) | Lmaj promast 1uM inactive
COc1ccc(-c2cc(C(F)(F)F)nc(-n3ccnc3C)n2)cc1	none
CCCCCOc1ccc(C(=O)C(c2ccccc2)N2CCOCC2)cc1 (configuration not stated)	none (no result: S1P3 antag, MDM2 E3 inh)
Cc1cccc2sc(NNC(=O)c3ccc4c(c3)OCCO4)nc12	none (no result: MDM2 E3 inh)
COc1ccc(N(C(=O)COc2cccc(C)c2)S(=O)(=O)c2ccc(C)cc2)cc1	Lmaj promast 51.9 | Lmaj promast 1uM inactive
CCn1c2ccccc2c2cc(/C(C)=N/O)ccc21	Lmaj promast 69.3 (no result: S1P3 antag) | Lmaj promast 1uM inactive
Cc1c(C(=O)O)cccc1-n1c(C)cc(/C=N/Nc2ccc([N+](=O)[O-])cn2)c1C	none (no result: Lmaj promast)
COc1ccccc1NC(=O)Cn1nc(-c2ccc(Cl)cc2)c2ccccc2c1=O	Lmaj promast 67.8 (no result: S1P3 antag) | Lmaj promast 1uM inactive
CCc1ccc(OCCOCC(O)CNC2CCCC2)cc1 (configuration not stated)	Lmaj promast 60 | Lmaj promast 1uM inactive
O=C1C=C(NCCOC23CC4CC(CC(C4)C2)C3)C2(CCCCC2)O1	Lmaj promast 85.9 | Lmaj promast 1uM inactive
Cc1ccc(S(=O)(=O)NC(=O)c2cc(C)n(C3CC3)c2C)cc1	none
CCCCOc1ccc(NC(=O)C(=O)NCCCn2ccnc2)cc1	none
COC(=O)[C@@H]1CC[C@H](C)[C@@H](c2ccc(C)cc2)N1C(=O)c1ccc(/C=N/OCC[C@@H]2C=C[C@H](OC(C)=O)[C@@H](COC(C)=O)O2)cc1	Lmaj promast 96.3 (no result: MDM2 E3 inh) | Lmaj promast 1uM inactive
CC1=Nc2ccccc2N=C(NC(=O)CSc2nnnn2-c2ccccc2)C1c1ccccc1 (configuration not stated)	Lmaj promast 98.7 | Lmaj promast 1uM inactive
Nc1n[nH]c(-c2ccccc2[N+](=O)[O-])n1	Lmaj promast 60.3 | Lmaj promast 1uM inactive
Oc1c(C=NCc2ccccc2)sc2ccccc12	Lmaj promast 56.4 | Lmaj promast 1uM inactive
O=C(O)CC1CCC(=C(Cl)Cl)C1 (configuration not stated)	Lmaj promast 95.4 | Lmaj promast 1uM inactive
Cc1ccccc1Cn1nnc(C(=O)Nc2cccc(C)c2C)c1N	Lmaj promast 95.0 | Lmaj promast 1uM inactive
Cc1cccc(S(=O)(=O)c2c(N)n(-c3ccccc3)c3nc4ccccc4nc23)c1	none (no result: MDM2 E3 inh)
COc1ccc(C(=O)/C=C(/C)N(C)C)cc1	none (no result: S1P3 antag)
c1ccc(-n2nnnc2Oc2cccc3cccnc23)cc1	Lmaj promast 63.0 | Lmaj promast 1uM inactive
c1ccc2c(CSCCc3ccncc3)cccc2c1	Lmaj promast 99 (no result: S1P3 antag) | Lmaj promast 1uM inactive
O=C(O)CCNc1cc2ccccc2cc1C(=O)O	none
CC(C)CCn1nnnc1C(C(C)C)N1CCC(C(N)=O)CC1 (configuration not stated)	none (no result: S1P3 antag)
COc1ccc(NC(=O)Nc2cccc([N+](=O)[O-])c2)cc1Cl	Lmaj promast 98.2 | Lmaj promast 1uM inactive
CCc1ccc(C(=O)CSc2nc3cc(S(=O)(=O)N4CCOCC4)ccc3n2CC)cc1	none
